ChEMBL document CHEMBL1641445, “Synthesis, antiprotozoal, antimicrobial, β-hematin inhibition, cytotoxicity and methemoglobin (MetHb) formation activities of bis(8-aminoquinolines)” (Bioorg Med Chem, 2011)
Converted amounts (≈) assume the structure as drawn. The source made the active and inactive calls. The calls are words filed in the database; no cut-off is given here.

What was measured:
[1] = Hematotoxicity against RBC assessed as formation of methemoglobin at 20 ug/ml relative to control; type: cell-based; conditions: erythrocyte
Procedure, shortened: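 Metabolism-linked methemoglobin toxicity in vitro. Percent MetHb formation was determined at 20 µg/mL of compound relative to vehicle control.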

Leishmania donovani = assay: Antileishmanial activity against promastigotes of Leishmania donovani by alamar blue assay; type: functional, organism-based
Plasmodium falciparum [2] = assay: Antimalarial activity against chloroquine-resistant Plasmodium falciparum W2 by LDH assay; type: functional, organism-based
Procedure, shortened: (§1)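 Antiplasmodial activity was measured in vitro against P. falciparum blood-stage cultures. Read-out was parasite lactate dehydrogenase (LDH) activity, with IC50 values expressed in µg/mL. The same protocol was used for the D6 and W2 strains.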

[3] = Inhibition of beta-hematin formation; type: functional
Plasmodium falciparum [4] = assay: Antimalarial activity against chloroquine-sensitive Plasmodium falciparum D6 by LDH assay; type: functional, organism-based; procedure, shortened: as §1
Vero = assay: Cytotoxicity against african green monkey Vero cells up to 10 ug/ml by neutral red assay; type: cell-based; conditions: chlorocebus sabaeus
Procedure, shortened: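 Vero (monkey kidney) cells were exposed up to a highest concentration of 10 µg/mL. Viability was read by neutral red uptake.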

Cryptococcus neoformans = assay: Antifungal activity against Cryptococcus neoformans ATCC 90113; type: functional, organism-based
Candida albicans = assay: Antifungal activity against Candida albicans ATCC 90028 at 20 ug/ml; type: functional, organism-based
[5] = tested on: Mycobacterium intracellulare; assay: Antibacterial activity against Mycobacterium intracellular ATCC 23068 at 20 ug/ml by CLSI method; type: functional, organism-based
Staphylococcus aureus = assay: Antibacterial activity against methicillin-resistant Staphylococcus aureus ATCC 43300 by CLSI method; type: functional, organism-based
Procedure, shortened: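 Broth dilution method (NCCLS M7-A5). […] MIC is the lowest concentration allowing no detectable growth. MBC is the lowest concentration killing the organism. Highest test concentration was 20 µg/mL.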

[6] = Leishmania donovani, read-out: IC50
[7] = Plasmodium falciparum, W2, read-out: IC50
[8] = Plasmodium falciparum, D6, read-out: IC50

| SMILES | Methemoglobin formation [1] [%] | IC90 (Leishmania donovani; Leishmania donovani) [µg/mL] | IC50 (Leishmania donovani; [6]) [µg/mL] | IC50 [3] [µM] | IC50 (Plasmodium falciparum [4]) | Activity (Vero) | IC50 (Plasmodium falciparum [2]; [7]) [µg/mL] | IC50 (Plasmodium falciparum [4]; [8]) [µg/mL] | IC90 (Leishmania donovani) | also measured |
| --- | --- | --- | --- | --- | --- | --- | --- | --- | --- | --- |
| COc1cc(NC(C)CCCNC(=O)NC(=O)NCCCC(C)Nc2cc(OC)cc3ccc(C(C)(C)C)nc23)c2nc(C(C)(C)C)ccc2c1.Cl.Cl (stereo unspecified) | 8.8 | > 40 | 25 | > 1000 | Not Active | Non-toxic | – | – | – | IC50 (Plasmodium falciparum [2]): Not Active |
| COc1cc(NC(C)CCCNC(=O)NC(CCCN)C(=O)NCCCC(C)Nc2cc(OC)cc3cccnc23)c2ncccc2c1.Cl (single isomer, unassigned; 37) | 7.9 | 40 | 14 | 88 | – | Non-toxic | 2 | 2.8 | – | IC50 (Cryptococcus neoformans): 15 µg/mL; MFC (Cryptococcus neoformans): 20 µg/mL; MIC (Cryptococcus neoformans): 20 µg/mL; IC50 (Candida albicans): Not Active |
| COc1cc(NC(C)CCCNC(=O)NC(CCCNC(=N)N)C(=O)NCCCC(C)Nc2cc(OC)cc3cccnc23)c2ncccc2c1.Cl (single isomer, unassigned; 39) | 5.5 | 36 | 19 | 88 | – | Non-toxic | 1.5 | 2.4 | – | IC50 [5]: Not Active; IC50 (Staphylococcus aureus): 15 µg/mL; MBC (Staphylococcus aureus): 20 µg/mL; IC50 (Cryptococcus neoformans): 15 µg/mL; MFC (Cryptococcus neoformans): 20 µg/mL; MIC (Cryptococcus neoformans): 20 µg/mL; IC50 (Candida albicans): Not Active |
| COc1cc(NC(C)CCCNC(=O)c2cncc(C(=O)NCCCC(C)Nc3cc(OC)cc4ccc(C(C)(C)C)nc34)c2)c2nc(C(C)(C)C)ccc2c1.Cl (stereo unspecified) | 0.55 | – | 19 | 120 | – | Non-toxic | – | – | inactive | – |
| N=C(N)c1ccc(OCCCCCOc2ccc(C(=N)N)cc2)cc1 [PENTAMIDINE] | – | 3.8 (≈ 11.2 µM) | – | – | – | – | – | – | – | – |
| COc1cc(NC(C)CCCNC(=O)N[C@@H](CCCCN)C(=O)NCCCC(C)Nc2cc(OC)cc3ccc(C(C)(C)C)nc23)c2nc(C(C)(C)C)ccc2c1.Cl (stereo partly specified) | 1.1 | 38 | 19 | > 1000 | Not Active | Non-toxic | – | – | – | IC50 [5]: Not Active; MBC [5]: inactive; MIC [5]: inactive; IC50 (Staphylococcus aureus): 8 µg/mL; MBC (Staphylococcus aureus): 20 µg/mL; MIC (Staphylococcus aureus): 20 µg/mL; IC50 (Plasmodium falciparum [2]): Not Active |
| COc1cc(NC(C)CCCNC(=O)NC(CCCCN)C(=O)NCCCC(C)Nc2cc(OC)cc3cccnc23)c2ncccc2c1.Cl (single isomer, unassigned) | 3.75 | > 40 | 18 | 80 | – | Non-toxic | 2.7 | 2.7 | – | – |
| COc1cc(NC(C)CCCNC(=O)c2cccc(C(=O)NCCCC(C)Nc3cc(OC)cc4cccnc34)n2)c2ncccc2c1.Cl (stereo unspecified) | 5.7 | – | 6.5 | 123 | – | Non-toxic | 2.3 | – | inactive | – |
| COc1cc(NC(C)CCCNCC(=O)NCCCC(C)Nc2cc(OC)cc3cccnc23)c2ncccc2c1.Cl.Cl (stereo unspecified) | 20.3 | – | 20 | > 1000 | Not Active | Non-toxic | – | – | inactive | IC50 (Plasmodium falciparum [2]): Not Active |
| C[C@@H]1CC[C@H]2[C@@H](C)C(=O)O[C@@H]3O[C@@]4(C)CC[C@@H]1[C@]32OO4 [ARTEMISININ] | – | – | – | – | – | – | – | 0.015 (≈ 0.0531 µM) | – | – |
| COc1cc(NC(C)CCCNC(=S)NCCCC(C)Nc2cc(OC)cc3ccc(C(C)(C)C)nc23)c2nc(C(C)(C)C)ccc2c1.Cl.Cl (stereo unspecified) | 0.75 | 31 | 9 | > 1000 | – | Non-toxic | 2.3 | 3 | – | – |
| COc1cc(NC(C)CCCNC(=O)c2cccc(C(=O)NCCCC(C)Nc3cc(OC)cc4ccc(C(C)(C)C)nc34)n2)c2nc(C(C)(C)C)ccc2c1.Cl (stereo unspecified) | 0.25 | – | – | > 1000 | Not Active | Non-toxic | 4.5 | – | inactive | IC50 (Leishmania donovani): Not Active |
| COc1cc(NC(C)CCCNC(=O)c2cncc(C(=O)NCCCC(C)Nc3cc(OC)cc4cccnc34)c2)c2ncccc2c1.Cl (stereo unspecified) | 5.5 | – | 18 | 110 | – | Non-toxic | 3 | 3.3 | inactive | – |
| COc1cc(NC(C)CCCNC(=O)c2ccncc2C(=O)NCCCC(C)Nc2cc(OC)cc3cccnc23)c2ncccc2c1.Cl (stereo unspecified) | 3.55 | – | – | 108 | – | Non-toxic | 1.7 | 3 | inactive | IC50 (Leishmania donovani): Not Active |
| COc1cc(NC(C)CCCNC(=O)C(=O)NCCCC(C)Nc2cc(OC)cc3cccnc23)c2ncccc2c1.Cl.Cl (stereo unspecified) | 6.45 | > 40 | 15 | > 1000 | Not Active | Non-toxic | – | – | – | IC50 (Plasmodium falciparum [2]): Not Active |
| COc1cc(NC(C)CCCNC(=O)NC(CCCN)C(=O)NCCCC(C)Nc2cc(OC)cc3cccnc23)c2ncccc2c1.Cl (single isomer, unassigned; 40) | 6.1 | 39 | 18 | 154 | – | Non-toxic | 2.8 | 4.2 | – | IC50 [5]: Not Active; IC50 (Staphylococcus aureus): 10 µg/mL; MIC (Staphylococcus aureus): 20 µg/mL; IC50 (Cryptococcus neoformans): 7 µg/mL; IC50 (Candida albicans): Not Active |
| COc1cc(NC(C)CCCNSC(=O)NCCCC(C)Nc2cc(OC)cc3cccnc23)c2ncccc2c1.Cl.Cl (stereo unspecified) | 10.9 | 38 | 20 | 153 | Not Active | Non-toxic | 4.76 | – | – | – |
| C[C@@H]1[C@H](O)[C@@H](C)/C=C/C=C/C=C/C=C/C=C/C=C/C=C/[C@H](O[C@@H]2O[C@H](C)[C@@H](O)[C@H](N)[C@@H]2O)C[C@@H]2O[C@](O)(C[C@@H](O)C[C@@H](O)[C@H](O)CC[C@@H](O)C[C@@H](O)CC(=O)O[C@H]1C)C[C@H](O)[C@H]2C(=O)O [AMPHOTERICIN B] | – | 0.35 (≈ 0.379 µM) | – | – | – | – | – | – | – | – |
| COc1cc(NC(C)CCCNC(=O)c2ccncc2C(=O)NCCCC(C)Nc2cc(OC)cc3ccc(C(C)(C)C)nc23)c2nc(C(C)(C)C)ccc2c1.Cl (stereo unspecified) | 1.2 | 31 | 16 | 70 | – | Non-toxic | 0.87 | 1.5 | – | IC50 [5]: Not Active; MBC [5]: inactive; MIC [5]: inactive; IC50 (Staphylococcus aureus): 15 µg/mL; MBC (Staphylococcus aureus): 20 µg/mL; MIC (Staphylococcus aureus): 20 µg/mL |
| COc1cc(NC(C)CCCN)c2nc(C(C)(C)C)ccc2c1 (stereo unspecified) | – | – | – | 2.9 | – | – | – | – | – | – |
